Experimental data: ChEMBL document CHEMBL1926558, “Searching for the Multi-Target-Directed Ligands against Alzheimer's disease: discovery of quinoxaline-based hybrid compounds with AChE, H₃R and BACE 1 inhibitory activities” (Bioorg Med Chem, 2011)
Where “and” joins values, the source holds several entries; their conditions need not be identical. Identical values can stand only once. Calls of active or inactive are those of the source. No cut-off for these calls is given here.

Experiments:
[1] = molecular target: Histamine H2 receptor (Homo sapiens) (UniProt P25021); assay: Antagonist activity at histamine H2 receptor expressed in HEK293 cells co-transfected with pCRE-Luc gene assessed as inhibition of forskolin/histamine-induced cAMP accumulation at 1 uM after 5 hrs by luciferase reporter gene assay; assay type: functional, cell-based
How it was run: (§1)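 HEK-293 cells stably expressing H1R or H2R were grown in DMEM with 10% FBS and penicillin/streptomycin at 37 °C under 5% CO2. Transfectants were selected with 800 µg/mL G418. cAMP accumulation was induced by 1 µM histamine with test compound present and read out by CRE-luciferase transcription.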

Histamine H3 receptor [2] = molecular target: T1, Histamine H3 receptor (Homo sapiens, UniProt Q9Y5N1); assay: Inverse agonist activity at histamine H3 receptor expressed in HEK293 cells co-transfected with pCRE-Luc gene assessed as inhibition of forskolin/histamine-induced cAMP accumulation after 5 hrs by luciferase reporter gene assay; assay type: functional, cell-based
[3] = molecular target: Histamine H1 receptor (Homo sapiens) (UniProt P35367); assay: Antagonist activity at histamine H1 receptor expressed in HEK293 cells co-transfected with pCRE-Luc gene assessed as inhibition of forskolin/histamine-induced cAMP accumulation at 1 uM after 5 hrs by luciferase reporter gene assay; assay type: functional, cell-based; how it was run: as §1
Histamine H4 receptor [4] = molecular target: T2, Histamine H4 receptor (Homo sapiens, UniProt Q9H3N8); assay: Antagonist activity at histamine H4 receptor expressed in HEK293 cells co-transfected with pCRE-Luc gene assessed as inhibition of forskolin/histamine-induced cAMP accumulation at 1 uM after 5 hrs by luciferase reporter gene assay; assay type: functional, cell-based
Histamine H3 receptor [5] = molecular target: T1, Histamine H3 receptor; assay: Antagonist activity at histamine H3 receptor expressed in HEK293 cells co-transfected with pCRE-Luc gene assessed as inhibition of forskolin/histamine-induced cAMP accumulation at 1 uM after 5 hrs by luciferase reporter gene assay; assay type: functional, cell-based
Acetylcholinesterase [6] = molecular target: T3, Acetylcholinesterase (Rattus norvegicus, UniProt P37136); assay: Inhibition of AChE in rat cortex homogenates using acetylthiocholine iodide as substrate after 15 mins by Ellman's method
T3 sequence (P37136 whole entry): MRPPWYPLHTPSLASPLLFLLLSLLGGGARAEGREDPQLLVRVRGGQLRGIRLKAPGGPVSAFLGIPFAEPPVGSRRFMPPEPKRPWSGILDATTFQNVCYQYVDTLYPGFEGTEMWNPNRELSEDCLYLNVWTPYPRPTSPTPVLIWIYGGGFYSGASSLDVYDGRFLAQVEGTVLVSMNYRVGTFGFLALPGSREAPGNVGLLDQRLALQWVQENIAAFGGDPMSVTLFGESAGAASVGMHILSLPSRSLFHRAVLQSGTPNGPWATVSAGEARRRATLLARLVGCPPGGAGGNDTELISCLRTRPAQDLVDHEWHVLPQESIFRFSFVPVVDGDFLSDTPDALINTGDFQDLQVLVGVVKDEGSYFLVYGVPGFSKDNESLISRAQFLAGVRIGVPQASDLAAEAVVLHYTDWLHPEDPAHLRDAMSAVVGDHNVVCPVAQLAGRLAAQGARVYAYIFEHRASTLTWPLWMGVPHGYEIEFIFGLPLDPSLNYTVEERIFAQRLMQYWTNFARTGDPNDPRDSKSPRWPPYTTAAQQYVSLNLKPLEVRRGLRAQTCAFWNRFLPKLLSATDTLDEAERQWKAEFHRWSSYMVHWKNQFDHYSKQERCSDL

Histamine H3 receptor [7] = molecular target: T1, Histamine H3 receptor; assay: Antagonist activity at histamine H3 receptor expressed in HEK293 cells co-transfected with pCRE-Luc gene assessed as inhibition of forskolin/histamine-induced cAMP accumulation after 5 hrs by luciferase reporter gene assay; assay type: functional, cell-based
Histamine H4 receptor [8] = molecular target: T2, Histamine H4 receptor; assay: Antagonist activity at histamine H4 receptor expressed in HEK293 cells co-transfected with pCRE-Luc gene assessed as inhibition of forskolin/histamine-induced cAMP accumulation after 5 hrs by luciferase reporter gene assay; assay type: functional, cell-based
Acetylcholinesterase [9] = molecular target: Acetylcholinesterase (Homo sapiens, UniProt P22303)
Chain of Acetylcholinesterase (Homo sapiens, UniProt P22303) (P22303 whole entry): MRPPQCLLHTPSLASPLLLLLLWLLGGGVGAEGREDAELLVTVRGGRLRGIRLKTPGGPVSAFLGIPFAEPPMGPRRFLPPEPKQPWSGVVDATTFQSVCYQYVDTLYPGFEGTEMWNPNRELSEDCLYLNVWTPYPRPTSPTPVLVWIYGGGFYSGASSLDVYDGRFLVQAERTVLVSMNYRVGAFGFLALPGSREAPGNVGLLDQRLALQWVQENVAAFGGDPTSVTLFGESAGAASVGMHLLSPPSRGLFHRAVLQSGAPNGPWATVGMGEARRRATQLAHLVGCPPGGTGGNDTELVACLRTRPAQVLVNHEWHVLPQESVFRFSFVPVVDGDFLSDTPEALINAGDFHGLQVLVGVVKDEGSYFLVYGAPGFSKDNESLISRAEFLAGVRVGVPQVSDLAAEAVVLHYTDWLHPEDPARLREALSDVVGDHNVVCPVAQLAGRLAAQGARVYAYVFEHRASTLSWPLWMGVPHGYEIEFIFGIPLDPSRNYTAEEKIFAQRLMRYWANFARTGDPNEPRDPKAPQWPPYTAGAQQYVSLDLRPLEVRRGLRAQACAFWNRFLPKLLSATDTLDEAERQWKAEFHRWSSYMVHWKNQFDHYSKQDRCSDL

Chain of Histamine H2 receptor (Homo sapiens) (P25021 whole entry): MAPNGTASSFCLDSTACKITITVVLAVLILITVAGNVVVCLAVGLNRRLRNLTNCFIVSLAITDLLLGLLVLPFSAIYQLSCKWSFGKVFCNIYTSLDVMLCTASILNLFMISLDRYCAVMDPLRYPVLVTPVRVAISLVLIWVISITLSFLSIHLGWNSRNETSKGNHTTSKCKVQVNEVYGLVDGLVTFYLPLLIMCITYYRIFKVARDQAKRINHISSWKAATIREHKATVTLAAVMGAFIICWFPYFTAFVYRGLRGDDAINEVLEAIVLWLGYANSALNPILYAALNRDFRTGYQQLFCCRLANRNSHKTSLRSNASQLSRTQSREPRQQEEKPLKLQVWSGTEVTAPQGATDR
T2 sequence (Q9H3N8 whole entry): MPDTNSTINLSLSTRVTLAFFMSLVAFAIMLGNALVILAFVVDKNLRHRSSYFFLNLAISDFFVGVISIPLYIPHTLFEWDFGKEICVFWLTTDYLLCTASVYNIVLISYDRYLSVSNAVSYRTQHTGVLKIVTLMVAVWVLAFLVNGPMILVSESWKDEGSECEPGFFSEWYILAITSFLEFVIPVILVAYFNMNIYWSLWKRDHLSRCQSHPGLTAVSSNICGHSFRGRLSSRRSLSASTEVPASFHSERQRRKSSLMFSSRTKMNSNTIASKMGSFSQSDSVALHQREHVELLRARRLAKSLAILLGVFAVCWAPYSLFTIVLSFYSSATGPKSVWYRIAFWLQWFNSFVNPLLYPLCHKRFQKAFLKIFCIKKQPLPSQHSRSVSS
Chain of Histamine H1 receptor (Homo sapiens) (P35367 whole entry): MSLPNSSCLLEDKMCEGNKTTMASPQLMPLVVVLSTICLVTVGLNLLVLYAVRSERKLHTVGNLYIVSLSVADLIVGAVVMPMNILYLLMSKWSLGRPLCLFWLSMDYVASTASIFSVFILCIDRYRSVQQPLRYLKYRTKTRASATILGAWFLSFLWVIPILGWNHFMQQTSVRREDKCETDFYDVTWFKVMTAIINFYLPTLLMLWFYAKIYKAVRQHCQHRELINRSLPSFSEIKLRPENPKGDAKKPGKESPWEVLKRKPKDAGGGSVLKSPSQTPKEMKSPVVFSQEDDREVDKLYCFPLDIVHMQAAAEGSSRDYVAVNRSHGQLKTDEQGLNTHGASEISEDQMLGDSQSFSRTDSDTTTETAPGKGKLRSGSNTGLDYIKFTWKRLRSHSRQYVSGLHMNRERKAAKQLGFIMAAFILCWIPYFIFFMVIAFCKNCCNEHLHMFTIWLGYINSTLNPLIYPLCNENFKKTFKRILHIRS
T1 sequence (Q9Y5N1 whole entry): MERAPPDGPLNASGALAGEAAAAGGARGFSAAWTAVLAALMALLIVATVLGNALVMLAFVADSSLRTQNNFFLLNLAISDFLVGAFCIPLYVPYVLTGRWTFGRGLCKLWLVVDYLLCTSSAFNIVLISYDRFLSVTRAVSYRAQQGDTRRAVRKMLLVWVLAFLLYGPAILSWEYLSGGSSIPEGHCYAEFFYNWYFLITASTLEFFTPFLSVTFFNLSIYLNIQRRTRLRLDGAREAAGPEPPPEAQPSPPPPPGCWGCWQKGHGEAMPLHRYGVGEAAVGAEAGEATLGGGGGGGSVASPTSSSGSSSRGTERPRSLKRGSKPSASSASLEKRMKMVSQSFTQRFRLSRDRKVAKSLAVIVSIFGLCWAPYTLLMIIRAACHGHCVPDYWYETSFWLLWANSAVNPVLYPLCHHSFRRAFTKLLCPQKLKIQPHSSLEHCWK

`S=C(NC1CCCCC1)N1CCC(c2cnc[nH]2)CC1` [THIOPERAMIDE] was tested, and the inhibition [1] was “inactive”, the IC50 (Histamine H3 receptor [2]; hek293) was “Not Active” and the inhibition [3] was “inactive”.
With `Nc1nc2ccccc2nc1NC(=O)c1ccc(CN2CCCCC2)cc1` [listing 1 of 3 here] the inhibition (Histamine H4 receptor [4]) was “Active”, the inhibition [1] was “inactive” and the inhibition [3] was “inactive”. The inhibition (Histamine H3 receptor [5]) was 74.4% and 65.3%.
`Nc1nc2ccccc2nc1C(=O)Nc1ccc(CN2CCCCC2)cc1` was tested, and the IC50 (Histamine H3 receptor [2]; hek293) was “Not Active” and the IC50 (Acetylcholinesterase [6]; read-out: IC50) was 892 nM.
For `Nc1nc2ccccc2nc1CNc1ccc(CN2CCCCC2)cc1`, the inhibition (Histamine H4 receptor [4]) was “Active”, the inhibition [1] was “inactive” and the IC50 (Histamine H3 receptor [7]) was 130 nM. For the same compound, the IC50 (Histamine H3 receptor [2]; hek293) was “Not Active”, the IC50 (Acetylcholinesterase [6]) was “Not Active” and the inhibition [3] was “inactive”.
For `Nc1nc2ccccc2nc1/N=C/c1ccc(CN2CCCCC2)cc1`, the IC50 (Histamine H3 receptor [2]; hek293) was “Not Active” and the IC50 (Acetylcholinesterase [6]; read-out: IC50) was 748 nM.
`Nc1nc2ccccc2nc1C(=O)NC1CCN(Cc2ccccc2)CC1` was tested, and the IC50 (Histamine H3 receptor [2]; hek293) was “Not Active” and the IC50 (Acetylcholinesterase [6]) was “Not Active”.
In the case of `Nc1nc2ccccc2nc1NCCOc1ccc(CN2CCCCC2)cc1`, the inhibition (Histamine H4 receptor [4]) is reported as “Active”, the inhibition [1] is reported as “inactive” and the IC50 (Histamine H3 receptor [7]) is reported as 52.4 nM. The IC50 (Histamine H3 receptor [2]; hek293) was “Not Active”, the IC50 (Acetylcholinesterase [6]; read-out: IC50) was 1600 nM and the inhibition [3] was “inactive”.
`Cl.Nc1nc2ccccc2nc1NC(=O)c1ccc(CN2CCCC2)cc1` was tested, and the IC50 (Histamine H3 receptor [2]; hek293) was “Not Active”, the IC50 (Acetylcholinesterase [6]) was “Not Active” and the inhibition (Histamine H3 receptor [5]) was 0.8%.
For `Nc1nc2ccccc2nc1NC(=O)C1CCN(Cc2ccccc2)CC1`, the IC50 (Histamine H3 receptor [2]; hek293) was “Not Active” and the IC50 (Acetylcholinesterase [6]) was “Not Active”.
For `CN1CCN(Cc2ccc(OCCNc3nc4ccccc4nc3N)cc2)CC1`, the IC50 (Histamine H3 receptor [2]; hek293) was “Not Active” and the IC50 (Acetylcholinesterase [6]) was “Not Active”.
With `Nc1nc2ccccc2nc1C(=O)Nc1ccc(CN2CCCC2)cc1` the inhibition (Histamine H4 receptor [4]) was “Active”, the inhibition [1] was “inactive” and the IC50 (Histamine H3 receptor [7]) was 260 nM. For the same compound, the IC50 (Histamine H3 receptor [2]; read-out: IC50) was 378 nM, the IC50 (Acetylcholinesterase [6]; read-out: IC50) was 1500 nM and the inhibition [3] was “inactive”. It also gave an inhibition (Histamine H3 receptor [5]) of 72.8%.
`CCN(CC)Cc1ccc(OCCNc2nc3ccccc3nc2N)cc1` was tested, and the inhibition (Histamine H4 receptor [4]) was “Active”, the inhibition [1] was “inactive” and the IC50 (Histamine H3 receptor [7]) was 182 nM. The IC50 (Histamine H3 receptor [2]; hek293) was “Not Active”, the IC50 (Acetylcholinesterase [6]; read-out: IC50) was 3870 nM and the inhibition [3] was “inactive”.
In the case of `Nc1nc2ccccc2nc1NC(=O)c1ccc(CN2CCCCC2)cc1` [listing 2 of 3 here], the IC50 (Histamine H3 receptor [7]) is reported as 511 nM, the IC50 (Histamine H3 receptor [2]; read-out: IC50) is reported as 171 nM and the IC50 (Acetylcholinesterase [6]; read-out: IC50) is reported as 313 nM. The IC50 (Histamine H4 receptor [8]; hek293) was > 10000 nM.
`Nc1nc2ccccc2nc1NC(=O)c1ccc(CN2CCCCC2)cc1` [listing 3 of 3 here] showed an IC50 (Histamine H3 receptor [7]) of 280 nM, an IC50 (Histamine H3 receptor [2]; read-out: IC50) of 189 nM and an IC50 (Acetylcholinesterase [6]; read-out: IC50) of 483 nM. For the same compound, the IC50 (Histamine H4 receptor [8]) was > 10000 nM.
`Nc1nc2ccccc2nc1NCCCOc1ccc(CN2CCCCC2)cc1` was tested, and the IC50 (Histamine H3 receptor [2]; hek293) was “Not Active” and the IC50 (Acetylcholinesterase [6]; read-out: IC50) was 1930 nM.
For `Nc1nc2ccccc2nc1NCc1ccc(CN2CCCCC2)cc1`, the IC50 (Histamine H3 receptor [2]; hek293) was “Not Active” and the IC50 (Acetylcholinesterase [6]; read-out: IC50) was 476 nM.
For `Nc1nc2ccccc2nc1NCC(=O)Nc1ccc(CN2CCCCC2)cc1`, the IC50 (Histamine H3 receptor [2]; hek293) was “Not Active” and the IC50 (Acetylcholinesterase [6]; read-out: IC50) was 1160 nM.
For `Nc1nc2ccccc2nc1NCC(=O)Nc1ccc(CN2CCCC2)cc1`, the IC50 (Histamine H3 receptor [2]; hek293) was “Not Active” and the IC50 (Acetylcholinesterase [6]; read-out: IC50) was 1170 nM.
In the case of `COc1cc2c(cc1OC)C(=O)C(Oc1ccc(CN3CCCC3)cc1)C2` (stereo not given), the IC50 (Acetylcholinesterase [9]) is reported as 50 nM.
`Nc1nc2ccccc2nc1NCC(=O)NC1CCN(Cc2ccccc2)CC1` was tested, and the IC50 (Histamine H3 receptor [2]; hek293) was “Not Active”, the IC50 (Acetylcholinesterase [6]; read-out: IC50) was 1330 nM and the inhibition (Histamine H3 receptor [5]) was 4.5%.
